Source: ChEMBL document CHEMBL1148248, “Potentiation of cytotoxic drug activity in human tumour cell lines, by amine-substituted 2-arylbenzimidazole-4-carboxamide PARP-1 inhibitors” (Bioorg Med Chem Lett, 2004)

Key:
[1] = target: Poly [ADP-ribose] polymerase 1 (Homo sapiens, UniProt P09874)
[2] = test system: LoVo; test: Cytotoxic potentiation factor of temoxolomide in human LoVo cancer cell line at 0.4 uM concentration; format: functional
Method in brief: (§1)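 Exponentially growing cells were exposed to increasing concentrations of cytotoxic drug (temozolomide or topotecan), alone or with PARP-1 inhibitor fixed at 0.4 µM. Drugs were added from DMSO stocks, giving 1% DMSO final. Growth was read by SRB assay and normalised to the 1% DMSO control or to inhibitor alone. PF50 is the ratio of drug GI50 alone to drug GI50 with inhibitor.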

[3] = test system: LoVo; test: Compound was evaluated for cytotoxic potentiation factor of topotecan in human LoVo cancer cell line at 0.4 uM concentration; format: functional
Method in brief: as §1

[4] = test system: A549; test: Compound was evaluated for cytotoxic potentiation factor of topotecan in human A549 tumor cell line at 0.4 uM concentration; format: functional
Method in brief: as §1

[5] = test system: A549; test: Cytotoxic potentiation factor of temoxolomide in human A549 tumor cell line at 0.4 uM concentration; format: functional
Method in brief: as §1

Poly [ADP-ribose] polymerase 1, sequence (P09874 whole entry): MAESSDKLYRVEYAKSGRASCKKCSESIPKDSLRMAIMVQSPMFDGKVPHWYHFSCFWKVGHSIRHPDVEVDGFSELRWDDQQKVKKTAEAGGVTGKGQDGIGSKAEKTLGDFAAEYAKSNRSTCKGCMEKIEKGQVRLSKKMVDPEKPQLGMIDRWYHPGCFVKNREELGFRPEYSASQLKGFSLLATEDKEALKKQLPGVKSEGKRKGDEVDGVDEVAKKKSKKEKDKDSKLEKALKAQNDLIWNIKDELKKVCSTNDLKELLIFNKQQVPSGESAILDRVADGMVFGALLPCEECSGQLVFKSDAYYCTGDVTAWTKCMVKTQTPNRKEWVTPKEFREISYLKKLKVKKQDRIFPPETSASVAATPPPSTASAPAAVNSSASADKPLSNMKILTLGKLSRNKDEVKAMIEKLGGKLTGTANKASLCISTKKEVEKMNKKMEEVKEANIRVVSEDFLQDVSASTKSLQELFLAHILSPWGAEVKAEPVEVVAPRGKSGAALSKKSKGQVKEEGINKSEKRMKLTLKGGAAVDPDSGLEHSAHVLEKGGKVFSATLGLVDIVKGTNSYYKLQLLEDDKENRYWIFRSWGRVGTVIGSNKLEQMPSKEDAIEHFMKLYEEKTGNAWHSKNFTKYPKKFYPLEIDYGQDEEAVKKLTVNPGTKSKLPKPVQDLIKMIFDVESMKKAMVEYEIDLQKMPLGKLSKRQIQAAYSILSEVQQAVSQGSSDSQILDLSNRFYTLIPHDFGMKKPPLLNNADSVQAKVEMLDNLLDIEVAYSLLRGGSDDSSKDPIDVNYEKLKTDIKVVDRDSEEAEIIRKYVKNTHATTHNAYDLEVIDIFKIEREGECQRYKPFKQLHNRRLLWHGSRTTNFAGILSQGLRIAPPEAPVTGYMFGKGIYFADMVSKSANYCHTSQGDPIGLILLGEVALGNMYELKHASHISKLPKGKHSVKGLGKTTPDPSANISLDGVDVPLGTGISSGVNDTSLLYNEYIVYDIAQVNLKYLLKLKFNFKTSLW

NC(=O)c1cccc2[nH]c(-c3cccc(CN4CCOCC4)c3)nc12
Ki [1]: 31 nM

CN(C)Cc1cccc(-c2nc3c(C(N)=O)cccc3[nH]2)c1
Ki [1]: 5.6 nM
PF50 [2]: 1.7
PF50 [3]: 1.4

NC(=O)c1cccc2[nH]c(-c3ccc(CN4CCCCC4)cc3)nc12
Ki [1]: 7.2 nM

CN1CCN(Cc2cccc(-c3nc4c(C(N)=O)cccc4[nH]3)c2)CC1
Ki [1]: 9.8 nM

NC(=O)c1cccc2[nH]c(-c3cccc(CN(CCO)CCO)c3)nc12
Ki [1]: 272 nM
PF50 [4]: 1.1
PF50 [5]: 1.1

NC(=O)c1cccc2[nH]c(-c3ccc(CN4CCCC4)cc3)nc12
Ki [1]: 5.9 nM
PF50 [2]: 5.2
PF50 [4]: 1.8
PF50 [5]: 1.5
PF50 [3]: 1.5

CN1CCN(Cc2ccc(-c3nc4c(C(N)=O)cccc4[nH]3)cc2)CC1
Ki [1]: 8.7 nM

NC(=O)c1cccc2[nH]c(-c3ccc(CN4CCOCC4)cc3)nc12
Ki [1]: 12 nM

CN(C)Cc1ccc(-c2nc3c(C(N)=O)cccc3[nH]2)cc1
Ki [1]: 4.5 nM
PF50 [2]: 4
PF50 [4]: 1.9
PF50 [5]: 1.6
PF50 [3]: 1.7

NC(=O)c1cccc2[nH]c(-c3cccc(CN4CCCC4)c3)nc12
Ki [1]: 10.2 nM
PF50 [2]: 1.7
PF50 [3]: 1.1

NC(=O)c1cccc2[nH]c(-c3ccc(CN(CCO)CCO)cc3)nc12
Ki [1]: 4.5 nM
